Results on one compound are retold here after ChEMBL document CHEMBL4715796, “Discovery of Chromane Containing Hepatitis C Virus (HCV) NS5A Inhibitors with Improved Potency against Resistance-Associated Variants” (J Med Chem, 2016).

A short description of this data set: Cytotoxicity against human HuH7 cells assessed as reduction in cell viability measured after 72 hrs by Hoechst/Alexa fluor 488 staining based Edu plus cell counting analysis. Details: species or system Huh-7. In outline: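 Huh7 cells were seeded at 1,200 per well and treated with a 20-point twofold compound dilution series for 72 h, with EdU added for the last 18-20 h. Cells were then fixed and permeabilized, nuclei stained with Hoechst, and EdU labelled with Alexa Fluor 488 by click reaction. Plates were scanned with 405 nm (420-500 nm) and 488 nm (500-530 nm) detection, giving CC50.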

For the compound `COC(=O)N[C@H](C(=O)N1CCC[C@H]1c1ncc(-c2cc(F)c3c(c2)OC(c2ccc4c(c2)OCCC4)n2c-3cc3cc(-c4cnc([C@@H]5CCCN5C(=O)[C@@H](NC(=O)OC)C(C)C)[nH]4)ccc32)[nH]1)C(C)C` (stereo partly specified), the CC50 at 72 h is > 50 µM.

Usually CC50 stands for the concentration giving 50% cytotoxicity.
